Assay [1] deals with Nakaseomyces glabratus. The assay can be described thus: Antifungal activity against 2.44 x 10^8 CFU fluconazole-susceptible Candida glabrata isolate 4293 infected neutropenic CD1 mouse disseminated candidiasis model assessed as reduction in kidney tissue fungal burden at 25 mg/kg/day, ip administered 24 hrs post infection measured 7 days post infection by colony count method. It counts as functional, organism-based. The method in brief:
(§1)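 Male CD1 mice (25 g) made neutropenic with cyclophosphamide 200 mg/kg i.p. on days −4, +1 and +4, then infected i.v. via the lateral tail vein (0.2 ml). Dosing started 24 h post-challenge, once daily for 6 days, 0.2 ml: POS by oral gavage, FLC i.p. On day 7, homogenized kidneys (entire organ) plated on Sabouraud agar; CFU per kidney pair; 7–8 mice per group.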

Assay [2] has as its system Nakaseomyces glabratus. The assay can be described thus: Antifungal activity against 1.04 x 10^8 CFU fluconazole-susceptible Candida glabrata isolate 4293 infected neutropenic CD1 mouse disseminated candidiasis model assessed as reduction in kidney tissue fungal burden at 25 mg/kg/day, ip administered 24 hrs post infection measured 7 days post infection by colony count method. It counts as functional, organism-based.

The test system of assay [3] is Nakaseomyces glabratus. The assay can be described thus: Fungistatic activity against Candida glabrata isolate 4198 assessed as 99.9% reduction of initial fungal load at 0.5 times MIC after 48 hrs using colony count method by time-kill method. The assay is classed as functional, organism-based. The method in brief:
(§2)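 0.5 McFarland suspension from a 48-h plate, diluted 1:10 into MOPS-buffered RPMI 1640 with drug at 0.5× or 8× MIC. Shaken at 35°C; sampled at 0, 2, 4, 8 and 24 h, serially diluted and plated in triplicate on Sabouraud agar for 48 h at 35°C. Detection limit 20 CFU/ml; fungicidal = 99.9% fall from initial inoculum. Each isolate tested at least twice.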

Assay [4] concerns Nakaseomyces glabratus. The assay can be described thus: Fungistatic activity against Candida glabrata isolate 4205 assessed as 99.9% reduction of initial fungal load at 0.5 times MIC after 48 hrs using colony count method by time-kill method. It counts as functional, organism-based. The method in brief: as §2
Assay [5] deals with Nakaseomyces glabratus. The assay can be described thus: Fungistatic activity against Candida glabrata isolate 4293 assessed as 99.9% reduction of initial fungal load at 0.5 times MIC after 48 hrs using colony count method by time-kill method. The assay is classed as functional, organism-based. The method in brief:
as §2

The test system of assay [6] is Candida parapsilosis. The assay can be described thus: Fungistatic activity against Candida parapsilosis ATCC 22019 assessed as 99.9% reduction of int initial fungal load at 0.5 times MIC after 48 hrs using colony count method by time-kill method. The assay is classed as functional, organism-based.
In assay [7] the test system is Nakaseomyces glabratus. The assay can be described thus: Fungistatic activity against Candida glabrata 4370 assessed as 99.9% reduction of int initial fungal load at 0.5 times MIC after 48 hrs using colony count method by time-kill method. It counts as functional, organism-based. The method in brief:
as §2

Assay [8] relates to Nakaseomyces glabratus. The assay can be described thus: Fungistatic activity against Candida glabrata isolate 4198 assessed as 99.9% reduction of initial fungal load at 8 times MIC after 48 hrs using colony count method by time-kill method. The assay is classed as functional, organism-based. The procedure, abridged:
as §2

In assay [9] the test system is Nakaseomyces glabratus. The assay can be described thus: Fungistatic activity against Candida glabrata isolate 4205 assessed as 99.9% reduction of initial fungal load at 8 times MIC after 48 hrs using colony count method by time-kill method. The assay is classed as functional, organism-based.
Assay [10] deals with Nakaseomyces glabratus. The assay can be described thus: Fungistatic activity against Candida glabrata isolate 4293 assessed as 99.9% reduction of initial fungal load at 8 times MIC after 48 hrs using colony count method by time-kill method. The assay is classed as functional, organism-based. The method in brief: as §2
Assay [11] concerns Nakaseomyces glabratus. The assay can be described thus: Antifungal activity against fluconazole-susceptible Candida glabrata isolate 4205 infected neutropenic CD1 mouse disseminated candidiasis model assessed as reduction in kidney tissue fungal burden at 30 mg/kg/day, po administered 24 hrs post infection measured 7 days post infection by colony count method. The assay is classed as functional, organism-based. The procedure, abridged: as §1

The subject of assay [12] is Nakaseomyces glabratus. The assay can be described thus: Antifungal activity against fluconazole-resistant Candida glabrata isolate 4198 infected neutropenic CD1 mouse disseminated candidiasis model assessed as reduction in kidney tissue fungal burden at 30 mg/kg/day, po administered 24 hrs post infection measured 7 days post infection by colony count method. The assay is classed as functional, organism-based. The method in brief:
as §1

The test system of assay [13] is Candida parapsilosis. The assay can be described thus: Antifungal activity against Candida parapsilosis ATCC 22019 after 48 hrs by microdilution method. To be noted: Lodderomyces parapsilosis, ATCC 22019, 48 h. It counts as functional. The procedure, abridged: (§3)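 CLSI M27-A2 broth microdilution. Final ranges: POS, CAS, AMB 0.0078–8.0 μg/ml; FLC 0.125–64 μg/ml. Incubated at 35°C, read at 24 and 48 h by OD490. MIC for POS, FLC, CAS: first concentration giving 50% lower turbidity than control; for AMB: 90% lower. Run in quintuplicate; C. parapsilosis ATCC 22019 as quality control.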
For orientation: Broth dilution looks for growth in wells or tubes with falling amounts of substance.

For assay [14], the system named is Nakaseomyces glabratus. The assay can be described thus: Antifungal activity against Candida glabrata isolate 4198 after 48 hrs by microdilution method. It counts as functional. To be noted: isolate 4198, 48 h. The method in brief: as §3
Assay [15] has as its system Nakaseomyces glabratus. The assay can be described thus: Antifungal activity against Candida glabrata isolate 4205 after 48 hrs by microdilution method. It counts as functional. The method in brief: as §3
Assay [16] relates to Nakaseomyces glabratus. The assay can be described thus: Antifungal activity against Candida glabrata isolate 4293 after 48 hrs by microdilution method. It counts as functional. The method in brief: as §3
Assay [17] concerns Nakaseomyces glabratus. The assay can be described thus: Antifungal activity against Candida glabrata isolate 4370 after 48 hrs by microdilution method. It counts as functional. The procedure, abridged:
as §3

In assay [18] the test system is Candida parapsilosis. The assay can be described thus: Fungistatic activity against Candida parapsilosis ATCC 22019 assessed as 99.9% reduction of int initial fungal load at 8 times MIC after 48 hrs using colony count method by time-kill method. The assay is classed as functional, organism-based.
Assay [19] relates to Nakaseomyces glabratus. The assay can be described thus: Fungistatic activity against Candida glabrata 4370 assessed as 99.9% reduction of int initial fungal load at 8 times MIC after 48 hrs using colony count method by time-kill method. The assay is classed as functional, organism-based. The method in brief:
as §2

In assay [20] the test system is Nakaseomyces glabratus. The assay can be described thus: Antifungal activity against 2.44 x 10^8 CFU fluconazole-susceptible Candida glabrata isolate 4293 infected neutropenic CD1 mouse disseminated candidiasis model assessed as reduction in kidney tissue fungal burden at 1 mg/kg/day, ip administered 24 hrs post infection measured 7 days post infection by colony count method. The assay is classed as functional, organism-based. The method in brief: (§4)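 Neutropenia induced in male CD1 mice (25 g) with cyclophosphamide 200 mg/kg i.p. on days −4, +1 and +4. Mice were infected i.v. via the tail vein (0.2 ml). Drug was given i.p. at […], starting 24 h post-challenge, for 6 consecutive days. Kidney pairs were homogenized on day 7 and plated on Sabouraud dextrose agar for CFU counts. Groups had 7–8 mice.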

The test system of assay [21] is Nakaseomyces glabratus. The assay can be described thus: Antifungal activity against 2.44 x 10^8 CFU fluconazole-susceptible Candida glabrata isolate 4293 infected neutropenic CD1 mouse disseminated candidiasis model assessed as reduction in kidney tissue fungal burden at 15 mg/kg/day, po administered 24 hrs post infection measured 7 days post infection by colony count method. It counts as functional, organism-based. The method in brief: as §1

The subject of assay [22] is Nakaseomyces glabratus. The assay can be described thus: Antifungal activity against 1.04 x 10^8 CFU fluconazole-susceptible Candida glabrata isolate 4293 infected neutropenic CD1 mouse disseminated candidiasis model assessed as reduction in kidney tissue fungal burden at 30 mg/kg/day, po administered 24 hrs post infection measured 7 days post infection by colony count method. It counts as functional, organism-based. The procedure, abridged: as §1

In assay [23] the test system is Nakaseomyces glabratus. The assay can be described thus: Antifungal activity against 1.04 x 10^8 CFU fluconazole-susceptible Candida glabrata isolate 4293 infected neutropenic CD1 mouse disseminated candidiasis model assessed as reduction in kidney tissue fungal burden at 1 mg/kg/day, ip administered 24 hrs post infection measured 7 days post infection by colony count method. The assay is classed as functional, organism-based. The procedure, abridged:
as §4

The structures appear in SMILES notation. ≈ marks a conversion by molar mass, not a printed value. Calls of active or inactive are those of the source. The calls are words filed in the database; no cut-off is given here.

Usually MIC stands for the lowest concentration found to suppress growth. Low readings indicate greater potency, high ones weaker potency.

On to `OC(Cn1cncn1)(Cn1cncn1)c1ccc(F)cc1F` [FLUCONAZOLE], for which the result in the assay with Nakaseomyces glabratus [1], in the assay on Nakaseomyces glabratus [3], in the assay on Nakaseomyces glabratus [4], with Nakaseomyces glabratus [5], in the assay with Candida parapsilosis [6] and in the assay with Nakaseomyces glabratus [7] was Active. The result in the assay with Nakaseomyces glabratus [8], in the assay with Nakaseomyces glabratus [9], in the assay with Nakaseomyces glabratus [10], with Nakaseomyces glabratus [11], in the assay on Candida parapsilosis [18] and in the assay on Nakaseomyces glabratus [19] was Active. For the same compound, the result in the assay with Nakaseomyces glabratus [20] was Active. The result in the assay on Nakaseomyces glabratus [2] and in the assay on Nakaseomyces glabratus [12] was inactive. Moreover, the MIC is 4 µg/mL (≈ 13.1 µM) against Candida parapsilosis [13]; greater than 64 µg/mL with Nakaseomyces glabratus [14]; 1 µg/mL (≈ 3.27 µM) against Nakaseomyces glabratus [15]; 32 µg/mL (≈ 104 µM) with Nakaseomyces glabratus [16]; 16 µg/mL (≈ 52.2 µM) in the assay with Nakaseomyces glabratus [17].
Take `CC[C@@H]([C@H](C)O)n1ncn(-c2ccc(N3CCN(c4ccc(OC[C@@H]5CO[C@@](Cn6cncn6)(c6ccc(F)cc6F)C5)cc4)CC3)cc2)c1=O` [POSACONAZOLE]: the result with Nakaseomyces glabratus [1], with Nakaseomyces glabratus [2], in the assay on Nakaseomyces glabratus [3], in the assay on Nakaseomyces glabratus [4], in the assay on Nakaseomyces glabratus [5] and in the assay on Candida parapsilosis [6] was Active. In addition, the result in the assay with Nakaseomyces glabratus [7], in the assay with Nakaseomyces glabratus [8], in the assay with Nakaseomyces glabratus [9], with Nakaseomyces glabratus [10], in the assay with Nakaseomyces glabratus [21] and with Nakaseomyces glabratus [22] was Active. The outcome in the assay with Nakaseomyces glabratus [11], in the assay with Nakaseomyces glabratus [12], with Candida parapsilosis [18] and in the assay on Nakaseomyces glabratus [19] was Active. Besides, the minimum inhibitory concentration (MIC) was no more than 0.03 µg/mL against Candida parapsilosis [13]; 0.5 µg/mL (≈ 0.713 µM) with Nakaseomyces glabratus [14]; no more than 0.03 µg/mL in the assay on Nakaseomyces glabratus [15]; 0.25 µg/mL (≈ 0.357 µM) with Nakaseomyces glabratus [16]; 0.06 µg/mL (≈ 0.0856 µM) against Nakaseomyces glabratus [17]. For the same compound, the result with Nakaseomyces glabratus [23] was inactive.
